Measurements taken from ChEMBL document CHEMBL1124791, “Structure-activity relationships of the lissoclinamides: cytotoxic cyclic peptides from the ascidian Lissoclinum patella” (J Med Chem, 1990).
Converted amounts (≈) assume the structure as drawn.

Legend:
[1] = Concentration required for 50% inhibition of growth by the compound in normal peripheral blood lymphocytes; type: functional, cell-based, Homo sapiens
Outline: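 Human lymphocytes isolated from whole blood on Ficoll Paque, stimulated with PHA (1 μL/mL) for 72 h and plated at 1 × 10^5/mL. Compounds added over 100 to 0.1 μg/mL. Survival measured after 24 h by MTT colorimetric assay, with formazan dissolved in acidic 2-propanol and absorbance read at 540 nm.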

MRC5CV1 = experiment: Concentration required for 50% inhibition of growth by the compound in SV-40 transformed fibroblasts (MRC5CV1); type: functional, cell-based; conditions: Homo sapiens
Outline: (§1)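 Cells kept in RPMI 1640 with 10% fetal calf serum at 37 °C, 5% CO2, then plated at 1 × 10^4 per 100 μL and left overnight. Exposure to varying concentrations for 1 h, followed by 48 h incubation. MTT (5 mg/mL stock) added for 4 h at 37 °C and formazan dissolved in 0.08 M HCl/2-propanol. Absorbance read at 540 nm against 690 nm reference. Three experiments, eight assays per point.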

T-24 = experiment: Concentration required for 50% inhibition of growth by the compound in transitional bladder carcinoma T24 cells; type: functional, cell-based, Homo sapiens; outline: as §1
[2] = Homo sapiens, T-24, read-out: IC50

Row | Structure (SMILES) | IC50 [1] [µg/mL] | IC50 (MRC5CV1) [µg/mL] | IC50 (T-24; [2]) [µg/mL] | IC50 (T-24; t-24) [µg/mL]
1 | CC(C)[C@@H]1NC(=O)[C@H]2N=C(O[C@@H]2C)[C@@H]2CCCN2C(=O)[C@H](Cc2ccccc2)NC(=O)[C@@H]2CSC(=N2)[C@H](Cc2ccccc2)NC(=O)[C@@H]2CSC1=N2 | 0.08 (≈ 0.108 µM) | 0.04 (≈ 0.0538 µM) | 0.06 (≈ 0.0806 µM) | –
2 | CC(C)C1NC(=O)C2N=C(OC2C)C2CCCN2C(=O)C(Cc2ccccc2)NC(=O)c2csc(n2)C(Cc2ccccc2)NC(=O)c2csc1n2 (stereo not given) | 20 (≈ 27 µM) | 15 (≈ 20.3 µM) | 10 (≈ 13.5 µM) | –
3 | CC(C)C1NC(=O)C2N=C(OC2C)C2CCCN2C(=O)C(Cc2ccccc2)NC(=O)c2csc(n2)C(Cc2ccccc2)NC(=O)C2CSC1=N2 (stereo in doubt; form 2) | – | – | – | 0.8 (≈ 1.08 µM)
4 | CC(C)C1NC(=O)C2N=C(OC2C)C2CCCN2C(=O)C(Cc2ccccc2)NC(=O)c2csc(n2)C(Cc2ccccc2)NC(=O)C2CSC1=N2 (stereo in doubt; form 1) | 8 (≈ 10.8 µM) | 1 (≈ 1.35 µM) | – | 6 (≈ 8.09 µM)
